Experimental data from different studies.
Lines come from different studies, so protocols differ.
CDK16: Cyclin-dependent kinase 16 (CDK16, Homo sapiens, UniProt Q00536)
CDK16 with cyclin Y: Cyclin-dependent kinase 16, with cyclin Y (CDK16, Homo sapiens, UniProt Q00536)

CCS(=O)(=O)c1cc2cc(C[C@](O)(CC(C)(C)c3ccc(F)cc3C(N)=O)C(F)(F)F)[nH]c2cn1  remaining binding (CDK16; cell-free assay, competition with immobilised ligand; 1 µM): 100%
Cn1c2c(c3ccccc31)C(C#N)C(C)(C)NC2=O (stereo not drawn)  ΔTm (CDK16; thermal stability, DSF; 10 µM): 0.2 °C
Cc1ccc(C(=O)Nc2ccc(CN3CCN(C)CC3)c(C(F)(F)F)c2)cc1C#Cc1cnc2cccnn12  remaining activity (CDK16; enzyme activity, inhibitor; 23.5 nM): 77%
Nc1cnc(N2CCc3cc(S(=O)(=O)Nc4c(F)cc(Cl)cc4F)cc(N4CCCC4=O)c32)nc1  remaining binding (CDK16; cell-free assay, competition with immobilised ligand; 1 µM): 98%
CCN1CCC2(CC1)NC(=O)c1c(c3ccc(Cl)c(Cl)c3n1C)C2C#N (racemic)  ΔTm (CDK16; thermal stability, DSF; 10 µM): 0 °C
CC(C)(C)c1nc(-c2cccc(NS(=O)(=O)c3c(F)cccc3F)c2F)c(-c2ccnc(N)n2)s1  remaining activity (CDK16 with cyclin Y; enzyme activity, inhibitor, radiometric; 1 µM): 53%
CN([C@@H]1CCc2c(CC(=O)O)c3cc(S(C)(=O)=O)ccc3n2C1)S(=O)(=O)c1ccc(F)cc1  remaining binding (CDK16; cell-free assay, competition with immobilised ligand; 1 µM): 84%
O=C(CSc1nc2nccnc2c(=O)n1CCc1ccccc1)Nc1nccs1  inhibition (CDK16 with cyclin Y; enzyme activity, inhibitor; 10 µM): -7%
c1ccc(CNc2nc(N3CCOc4ccccc43)nc3c2CCCC3)cc1  inhibition (CDK16; target engagement in cells, inhibitor, chemoproteomics; 20 mM): 2.9%
Cn1c2c(c3ccc(Cl)c(Cl)c31)C(C#N)C(C)(C)NC2=O (stereo not drawn)  ΔTm (CDK16; thermal stability, DSF; 10 µM): 0.7 °C
CCCOc1ccc([C@H]2[C@H](C(=O)O)[C@@H](c3ccc4c(c3)OCO4)CN2CC(=O)Nc2c(CC)cccc2CC)cc1  remaining binding (CDK16; cell-free assay, competition with immobilised ligand; 1 µM): 77%
COc1cccc2c(NCc3ccccc3)nc(-n3c(N)nc4ccccc43)nc12  inhibition (CDK16; target engagement in cells, inhibitor, chemoproteomics; 20 mM): -2.7%
